Measured values from ChEMBL document CHEMBL1140233, “Synthesis and preliminary biological evaluation of novel pyrazolo[1,5-a]pyrazin-4(5H)-one derivatives as potential agents against A549 lung cancer cells” (Bioorg Med Chem, 2008).
Calls of active or inactive are those of the source. The calls are words filed in the database; no cut-off is given here.

Columns and labels:
A549 [1] = assay: Growth inhibition of human A549 cells after 48 hrs by MTT assay; assay type: functional, cell-based; conditions: A549, 48 h
Method in brief: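 A549 cells kept in RPMI 1640 with 10% (v/v) bovine calf serum and 80 U/ml gentamicin at 37 °C, 5% CO2, and seeded in 96-well plates at 6250/cm². They were exposed to compound at 8, 16, 32 and 64 µM for 12, 24 or 48 h. Viability was read by MTT absorbance at 570 nm and expressed as percent of untreated control (n = 3).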

A549 [2] = assay: Induction of necrosis in human A549 cells at 64 uM after 48 hrs by LDH assay; assay type: functional, cell-based
Method in brief: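 A549 cells cultured in RPMI 1640 with 10% bovine calf serum were exposed to compound at 64 µM for 48 h. LDH released into the culture medium was measured by absorbance at 340 nm on a UV–vis spectrometer and compared with untreated control cells.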

A549 [3] = assay: Viability of human A549 cells at 32 uM after 12 hrs by MTT assay relative to control; conditions: A549, 12 h
A549 [4] = assay: Viability of human A549 cells at 32 uM after 24 hrs by MTT assay relative to control; conditions: A549, 24 h
A549 [5] = assay: Viability of human A549 cells at 32 uM after 48 hrs by MTT assay relative to control; conditions: A549, 48 h
A549 [6] = assay: Viability of human A549 cells at 64 uM after 48 hrs by MTT assay relative to control; conditions: A549, 48 h
A549 [7] = assay: Induction of apoptosis in human A549 cells assessed as DNA fragmentation at 16 uM after 24 hrs by acridine orange staining; assay type: functional, cell-based
Method in brief: (§1)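 A549 cells in RPMI 1640 with 10% bovine calf serum were treated with compound at 16 or 32 µM for 24 or 48 h. They were then stained with acridine orange for 1 min at room temperature and imaged by fluorescence microscopy. Nuclear DNA fragmentation, chromatin condensation and the volume of the acidic compartment were scored by eye (n = 4).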

A549 [8] = assay: Induction of apoptosis in human A549 cells assessed as DNA fragmentation at 32 uM after 24 hrs by acridine orange staining; assay type: functional, cell-based; method in brief: as §1
A549 [9] = assay: Induction of apoptosis in human A549 cells assessed as DNA fragmentation at 16 uM after 48 hrs by acridine orange staining; assay type: functional, cell-based; method in brief: as §1
A549 [10] = assay: Induction of apoptosis in human A549 cells assessed as DNA fragmentation at 32 uM after 48 hrs by acridine orange staining; assay type: functional, cell-based; method in brief: as §1
A549 [11] = assay: Induction of autophagy in human A549 cells assessed as volume of cellular acidic compartment at 32 uM by acridine orange staining; assay type: functional, cell-based; method in brief: as §1

IC50 (A549 [1]) [µM] | Structure (SMILES) | Activity (A549 [2]) | further results
31.5 | COc1ccc(CCN2CCn3nc(-c4ccccc4)cc3C2=O)cc1OC | inactive | –
> 64 | CC(C)(C)c1ccc(CN2CCn3nc(-c4ccc(Cl)cc4)cc3C2=O)cc1 | – | –
> 64 | COc1ccc(-c2cc3n(n2)CCN(C(C)C)C3=O)cc1 | – | –
> 64 | O=C1c2cc(-c3ccccc3)nn2CCN1Cc1ccccc1 | – | –
39.5 | O=C1c2cc(-c3ccc(Cl)cc3)nn2CCN1Cc1ccc(Cl)nc1 | inactive | –
> 64 | COc1ccc(-c2cc3n(n2)CCN(CCc2ccc(OC)c(OC)c2)C3=O)cc1 | – | –
29.8 | CCCCN1CCn2nc(-c3ccc(Cl)cc3)cc2C1=O | inactive | –
> 64 | O=C1c2cc(-c3ccccc3)nn2CCN1Cc1ccc(Cl)nc1 | – | –
> 64 | COc1ccc(-c2cc3n(n2)CCN(Cc2ccccc2)C3=O)cc1 | – | –
> 64 | COc1ccc(-c2cc3n(n2)CCN(Cc2ccc(Cl)nc2)C3=O)cc1 | – | –
> 64 | CCCCN1CCn2nc(-c3ccccc3)cc2C1=O | – | –
31 | CC(C)N1CCn2nc(-c3ccc(Cl)cc3)cc2C1=O | inactive | viability at 32 µM (A549 [3]): 81.4%; viability at 32 µM (A549 [4]): 75.7%; viability at 32 µM (A549 [5]): 50%; viability at 64 µM (A549 [6]): 34.6%
> 64 | CC(C)N1CCn2nc(-c3ccccc3)cc2C1=O | – | –
50.2 | COc1ccc(-c2cc3n(n2)CCN(Cc2ccc(C(C)(C)C)cc2)C3=O)cc1 | inactive | –
62.5 | CCCCN1CCn2nc(-c3ccc(OC)cc3)cc2C1=O | – | –
> 64 | CC(C)(C)c1ccc(CN2CCn3nc(-c4ccccc4)cc3C2=O)cc1 | – | –
22.3 | O=C1c2cc(-c3ccc(Cl)cc3)nn2CCN1Cc1ccccc1 | inactive | Activity (A549 [7]): inactive; Activity (A549 [8]): inactive; Activity (A549 [9]): inactive; Activity (A549 [10]): inactive; Activity (A549 [11]): Active; viability at 32 µM (A549 [3]): 78.7%; viability at 32 µM (A549 [4]): 73.6%; viability at 32 µM (A549 [5]): 39.2%; viability at 64 µM (A549 [6]): 26.5%
> 64 | COc1ccc(CCN2CCn3nc(-c4ccc(Cl)cc4)cc3C2=O)cc1OC | – | –
